Reference: ChEMBL document CHEMBL4373711, “Development of 3,5-Dinitrophenyl-Containing 1,2,4-Triazoles and Their Trifluoromethyl Analogues as Highly Efficient Antitubercular Agents Inhibiting Decaprenylphosphoryl-β-d-ribofuranose 2'-Oxidase” (J Med Chem, 2019)
Values after ≈ are worked out from the molar mass of the structure shown. Active and inactive are the calls of the source. The rule behind the calls is not given here.

Legend:
[1] = tested on: Mycobacterium tuberculosis; test: Antimycobacterial activity against XDR Mycobacterium tuberculosis Praha 131 after 14 days; type: functional; settings: Praha 131, 336 h
Outline: (§1)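 M. tuberculosis strains (H37Rv and clinical MDR/XDR isolates) tested by microdilution in Šula's semisynthetic medium. Compounds were dissolved in DMSO and tested at 32 to 0.03 µM in twofold steps. Inoculum was a 1.0 McFarland suspension diluted 10-3. Plates were incubated at 37 °C and read at 14 and 21 days.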

Mycobacterium avium [2] = test: Antimycobacterial activity against Mycobacterium avium CNCTC My 330/88 after 14 days; type: functional; settings: CNCTC My 330/88, 336 h
Outline: (§2)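 M. avium was tested by microdilution in Šula's semisynthetic medium, with compounds dissolved in DMSO and serially diluted from 1000 down to 1. Inoculum was a 1.0 McFarland suspension diluted 10-5. Plates were incubated at 37 °C and read at 14 and 21 days. […] Isoniazid and rifampicin served as standards.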

Mycobacterium kansasii [3] = test: Antimycobacterial activity against Mycobacterium kansasii 6509/96 after 7 days; type: functional; settings: 6509/96, 168 h
Outline: (§3)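 Microdilution in Šula's semisynthetic medium; compounds in DMSO at 32–0.03 µM. Inoculum from 1.0 McFarland suspension diluted 10-4. […] Isoniazid and rifampicin as reference drugs.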

[4] = tested on: Mycobacterium tuberculosis; test: Antimycobacterial activity against Mycobacterium tuberculosis H37Rv CNCTC My 331/88 after 21 days; type: functional; settings: H37Rv CNCTC My 331/88, 504 h; outline: as §1
Lichtheimia corymbifera = test: Antifungal activity against Lichtheimia corymbifera CCM 8077 at highest concentration measured after 24 to 48 hrs by alamar blue dye based broth microdilution assay; type: functional, organism-based
Mycobacterium kansasii [5] = test: Antimycobacterial activity against Mycobacterium kansasii 6509/96 after 21 days; type: functional; settings: 6509/96, 504 h; outline: as §3
Mycobacterium kansasii [6] = test: Antimycobacterial activity against Mycobacterium kansasii 6509/96 after 14 days; type: functional; settings: 6509/96, 336 h; outline: as §3
Staphylococcus aureus [7] = test: Antibacterial activity against methicillin-resistant Staphylococcus aureus subsp. aureus ATCC 43300 CCM 4750 at highest concentration measured after 24 to 48 hrs by alamar blue dye based broth microdilution assay; type: functional, organism-based
Candida albicans = test: Antifungal activity against Candida albicans ATCC 24433 CCM 8320 at highest concentration measured after 24 to 48 hrs by alamar blue dye based broth microdilution assay; type: functional, organism-based
Mycobacterium kansasii [8] = test: Antimycobacterial activity against Mycobacterium kansasii CNCTC My 235/80 after 7 days; type: functional; settings: CNCTC My 235/80, 168 h; outline: as §3
Escherichia coli = test: Antibacterial activity against Escherichia coli ATCC 25922 CCM 3954 at highest concentration measured after 24 to 48 hrs by alamar blue dye based broth microdilution assay; type: functional, organism-based
Mycobacterium avium [9] = test: Antimycobacterial activity against Mycobacterium avium CNCTC My 330/88 after 21 days; type: functional; settings: CNCTC My 330/88, 504 h; outline: as §2
Aspergillus flavus = test: Antifungal activity against Aspergillus flavus CCM 8363 at highest concentration measured after 24 to 48 hrs by alamar blue dye based broth microdilution assay; type: functional, organism-based
Staphylococcus aureus [10] = test: Antibacterial activity against Staphylococcus aureus subsp. aureus ATCC 29213 CCM 4223 at highest concentration measured after 24 to 48 hrs by alamar blue dye based broth microdilution assay; type: functional, organism-based
Enterococcus faecalis = test: Antibacterial activity against Enterococcus faecalis ATCC 29212 CCM 4224 at highest concentration measured after 24 to 48 hrs by alamar blue dye based broth microdilution assay; type: functional, organism-based
HepG2 = test: Cytotoxicity against human HepG2 cells assessed as reduction in cell viability after 48 hrs by CellTiter 96 aqueous one solution assay; type: cell-based; settings: HepG2, 48 h
[11] = Cytotoxicity against human HepG2 cells assessed as cell viability at 30 uM after 48 hrs by CellTiter 96 aqueous one solution assay relative to control; type: cell-based; settings: read-out: Activity
Outline: (§4)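 HepG2 (DMEM, 10% FBS, 1 mM pyruvate) or A431 (DMEM, 10% FBS) seeded 10,000 cells/well, 24 h at 37 °C, 5% CO2, then 30 µM compound for 48 h. MTS reagent 60 min, absorbance 490 nm, background subtracted; 0.1% DMSO vehicle = 100%, 10% SDS = 0% viability.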

[12] = Cytotoxicity against human A431 cells assessed as cell viability at 30 uM after 48 hrs by CellTiter 96 aqueous one solution assay relative to control; type: cell-based, A-431; settings: read-out: Activity; outline: as §4
Mycobacterium kansasii [13] = test: Antimycobacterial activity against Mycobacterium kansasii CNCTC My 235/80 after 21 days; type: functional; settings: CNCTC My 235/80, 504 h; outline: as §3
A-431 = test: Cytotoxicity against human A431 cells assessed as reduction in cell viability after 48 hrs by CellTiter 96 aqueous one solution assay; type: cell-based; settings: A-431, 48 h
Candida tropicalis = test: Antifungal activity against Candida tropicalis ATCC 750 CCM 8264 at highest concentration measured after 24 to 48 hrs by alamar blue dye based broth microdilution assay; type: functional, organism-based
Candida parapsilosis = test: Antifungal activity against Candida parapsilosis ATCC 22019 CCM 8260 at highest concentration measured after 24 to 48 hrs by alamar blue dye based broth microdilution assay; type: functional, organism-based
Pseudomonas aeruginosa = test: Antibacterial activity against Pseudomonas aeruginosa ATCC 27853 CCM 3955 at highest concentration measured after 24 to 48 hrs by alamar blue dye based broth microdilution assay; type: functional, organism-based
Mycobacterium kansasii [14] = test: Antimycobacterial activity against Mycobacterium kansasii CNCTC My 235/80 after 14 days; type: functional; settings: CNCTC My 235/80, 336 h; outline: as §3
[15] = tested on: Mycobacterium tuberculosis; test: Antimycobacterial activity against Mycobacterium tuberculosis H37Rv CNCTC My 331/88 after 14 days; type: functional; settings: H37Rv CNCTC My 331/88, 336 h; outline: as §1
Serratia marcescens = test: Antibacterial activity against Serratia marcescens at highest concentration measured after 24 to 48 hrs by alamar blue dye based broth microdilution assay; type: functional, organism-based
[16] = tested on: Trichophyton interdigitale; test: Antifungal activity against Trichophyton interdigitale ATCC 9533 CCM 8377 at highest concentration measured after 72 to 120 hrs by alamar blue dye based broth microdilution assay; type: functional
Pichia kudriavzevii = test: Antifungal activity against Candida krusei ATCC 6258 CCM8271 at highest concentration measured after 24 to 48 hrs by alamar blue dye based broth microdilution assay; type: functional, organism-based
[17] = tested on: Staphylococcus epidermidis; test: Antibacterial activity against Staphylococcus epidermidis at highest concentration measured after 24 to 48 hrs by alamar blue dye based broth microdilution assay; type: functional, organism-based
Klebsiella pneumoniae = test: Antibacterial activity against Klebsiella pneumoniae at highest concentration measured after 24 to 48 hrs by alamar blue dye based broth microdilution assay; type: functional, organism-based
Aspergillus fumigatus = test: Antifungal activity against Aspergillus fumigatus ATCC 204305 at highest concentration measured after 24 to 48 hrs by alamar blue dye based broth microdilution assay; type: functional, organism-based

| SMILES | MIC99 (Mycobacterium avium [2]) [µM] | MIC99 (Mycobacterium kansasii [3]) [µM] | MIC99 [4] [µM] | Activity (Lichtheimia corymbifera) | MIC99 (Mycobacterium kansasii [5]) [µM] | MIC99 (Mycobacterium kansasii [6]) [µM] | Activity (Staphylococcus aureus [7]) | Activity (Candida albicans) | MIC99 (Mycobacterium kansasii [8]) [µM] | Activity (Escherichia coli) | MIC99 (Mycobacterium avium [9]) [µM] | Activity (Aspergillus flavus) | Activity (Staphylococcus aureus [10]) | Activity (Enterococcus faecalis) | IC50 (HepG2) [µM] | viability at 48 h, 30 µM [11] [%] | viability at 48 h, 30 µM [12] [%] | MIC99 (Mycobacterium kansasii [13]) [µM] | MIC99 (Mycobacterium kansasii [14]) [µM] | MIC99 [15] [µM] | other results |
| --- | --- | --- | --- | --- | --- | --- | --- | --- | --- | --- | --- | --- | --- | --- | --- | --- | --- | --- | --- | --- | --- |
| CN[C@@H]1[C@H](O[C@H]2[C@H](O[C@H]3[C@H](O)[C@@H](O)[C@H](N=C(N)N)[C@@H](O)[C@@H]3N=C(N)N)O[C@@H](C)[C@]2(O)C=O)O[C@@H](CO)[C@H](O)[C@H]1O [STREPTOMYCIN] | – | – | – | – | – | – | – | – | – | – | – | – | – | – | – | – | – | – | – | – | MIC99 [1]: > 32 µM |
| Cn1c(SCc2ccc(Br)cc2)nnc1-c1cc([N+](=O)[O-])cc([N+](=O)[O-])c1 | 8 (≈ 3.6 µg/mL) | 0.25 (≈ 0.113 µg/mL) | 0.5 (≈ 0.225 µg/mL) | inactive | 1 (≈ 0.45 µg/mL) | 0.5 (≈ 0.225 µg/mL) | inactive | inactive | 0.5 (≈ 0.225 µg/mL) | inactive | 8 (≈ 3.6 µg/mL) | inactive | inactive | inactive | > 30 | 152 | 137 | 1 (≈ 0.45 µg/mL) | 0.5 (≈ 0.225 µg/mL) | 0.25 (≈ 0.113 µg/mL) | IC50 (A-431): > 30 µM; Activity (Candida tropicalis): inactive; Activity (Candida parapsilosis): inactive; Activity (Pseudomonas aeruginosa): inactive; Activity (Serratia marcescens): inactive; Activity [16]: inactive; Activity (Pichia kudriavzevii): inactive; Activity [17]: inactive; Activity (Klebsiella pneumoniae): inactive; Activity (Aspergillus fumigatus): inactive |
| O=[N+]([O-])c1cc(CSc2nnc(-c3ccccc3)n2C2CCCCC2)cc([N+](=O)[O-])c1 | 250 (≈ 110 µg/mL) | 1 (≈ 0.439 µg/mL) | 2 (≈ 0.879 µg/mL) | inactive | 4 (≈ 1.76 µg/mL) | 2 (≈ 0.879 µg/mL) | inactive | inactive | 1 (≈ 0.439 µg/mL) | inactive | 250 (≈ 110 µg/mL) | inactive | inactive | inactive | > 30 | 87 | 131 | 4 (≈ 1.76 µg/mL) | 2 (≈ 0.879 µg/mL) | 1 (≈ 0.439 µg/mL) | IC50 (A-431): > 30 µM; Activity (Candida tropicalis): inactive; Activity (Candida parapsilosis): inactive; Activity (Pseudomonas aeruginosa): inactive; Activity (Serratia marcescens): inactive; Activity [16]: inactive; Activity (Pichia kudriavzevii): inactive; Activity [17]: inactive; Activity (Klebsiella pneumoniae): inactive; Activity (Aspergillus fumigatus): inactive |
| O=[N+]([O-])c1cc(CSc2nnc(-c3ccc(Cl)cc3)n2Cc2ccccc2)cc(C(F)(F)F)c1 | 250 (≈ 126 µg/mL) | > 32 | > 32 | inactive | > 32 | > 32 | inactive | inactive | 32 (≈ 16.2 µg/mL) | inactive | 250 (≈ 126 µg/mL) | inactive | inactive | inactive | > 30 | 107 | 73 | > 32 | > 32 | 32 (≈ 16.2 µg/mL) | IC50 (A-431): > 30 µM; Activity (Candida tropicalis): inactive; Activity (Candida parapsilosis): inactive; Activity (Pseudomonas aeruginosa): inactive; Activity (Serratia marcescens): inactive; Activity [16]: inactive; Activity (Pichia kudriavzevii): inactive; Activity [17]: inactive; Activity (Klebsiella pneumoniae): inactive; Activity (Aspergillus fumigatus): inactive |
| CO[C@H]1/C=C/O[C@@]2(C)Oc3c(C)c(O)c4c(O)c(c(/C=N/N5CCN(C)CC5)c(O)c4c3C2=O)NC(=O)/C(C)=C\C=C\[C@H](C)[C@H](O)[C@@H](C)[C@@H](O)[C@@H](C)[C@H](OC(C)=O)[C@@H]1C [RIFAMPIN] | 32 (≈ 26.3 µg/mL) | 0.125 (≈ 0.103 µg/mL) | 0.25 (≈ 0.206 µg/mL) | – | 0.25 (≈ 0.206 µg/mL) | 0.25 (≈ 0.206 µg/mL) | – | – | 0.125 (≈ 0.103 µg/mL) | – | 62 (≈ 51 µg/mL) | – | – | – | – | – | – | 0.25 (≈ 0.206 µg/mL) | 0.25 (≈ 0.206 µg/mL) | 0.25 (≈ 0.206 µg/mL) | MIC99 [1]: > 8 µM |
